One experiment relates to PGE2-treated THP-1 cells. Briefly: Real-time chemotaxis. The experiment is classed as cell-based, human. Put shortly: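 THP-1 cultured overnight with PGE2. Where stated, pre-incubated 15 min at room temperature with DMSO or 1 µM final antagonist. TAXIScan: 1 h migration at 37°C along gradients from 1 µl of 1 or 10 µM chemokine (1 µM CCL2 reference; no-stimulus basal). Frames every minute; cells tracked manually. FMI = y-axis distance/accumulated distance. Triplicate or quadruplicate runs per stimulus.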

A further experiment concerns primary human monocytes. As to the kind of experiment: Real-time chemotaxis. It is filed as cell-based. Conditions: 1 μM ML145. Put shortly:
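Monocytes isolated from healthy donor blood by negative selection (RosetteSep). Pre-incubated 15 min at room temperature in buffer with DMSO vehicle or 1 µM final antagonist. TAXIScan: 1 h migration at 37°C along gradients formed by 1 µl chemokine; no-stimulus basal. Images every minute; individual cells tracked manually; FMI parallel to gradient calculated per cell.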

The target of a further experiment is mouse GPR35 (Mus musculus, UniProt Q9ES90). Briefly: BRET β-arrestin-2 recruitment assay, HEK293T cells, mouse GPR35. It is filed as cell-based. In a few lines: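 HEK293T cells transiently transfected with polyethylenimine to co-express mouse GPR35 and β-arrestin-2, used 48 h after transfection. β-arrestin-2 recruitment read by bioluminescence resonance energy transfer.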
Chain of mouse GPR35 (Q9ES90 whole entry): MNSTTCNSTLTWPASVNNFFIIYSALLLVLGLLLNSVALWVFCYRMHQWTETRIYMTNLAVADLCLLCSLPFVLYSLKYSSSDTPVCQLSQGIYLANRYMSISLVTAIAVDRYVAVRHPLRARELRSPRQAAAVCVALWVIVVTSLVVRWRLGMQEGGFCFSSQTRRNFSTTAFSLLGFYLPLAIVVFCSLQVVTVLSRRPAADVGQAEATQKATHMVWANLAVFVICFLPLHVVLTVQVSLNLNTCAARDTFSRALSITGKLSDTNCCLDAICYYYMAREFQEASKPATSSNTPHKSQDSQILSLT

The next experiment has as its target rat GPR35 (Rattus norvegicus, UniProt Q33BM1). As to the kind of experiment: BRET β-arrestin-2 recruitment assay, HEK293T cells, rat GPR35. It is filed as cell-based.
The target of experiment [1] is T1, human GPR35a (Homo sapiens, UniProt Q9HC97). As to the kind of experiment: Inositol phosphate assay, GPR35a with Gq-G13 chimera. It is filed as cell-based. The note with it: 30 minutes.
T1 sequence (Q9HC97 whole entry): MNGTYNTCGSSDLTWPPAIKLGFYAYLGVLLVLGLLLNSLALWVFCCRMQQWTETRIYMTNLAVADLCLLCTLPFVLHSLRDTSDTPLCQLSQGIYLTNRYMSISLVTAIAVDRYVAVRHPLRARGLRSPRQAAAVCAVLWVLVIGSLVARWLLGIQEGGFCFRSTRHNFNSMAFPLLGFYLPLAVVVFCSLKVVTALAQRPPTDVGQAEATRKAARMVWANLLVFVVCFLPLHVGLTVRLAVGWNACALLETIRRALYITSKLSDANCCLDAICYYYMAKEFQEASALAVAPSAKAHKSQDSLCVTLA
The target of experiment [2] is T1, human GPR35a. As to the kind of experiment: Inositol phosphate assay, GPR35a with Gq-Gi1/2 chimera. It is filed as cell-based. The note with it: 30 minutes.
A further experiment has as its target GPR35b (Homo sapiens, UniProt Q9HC97). Briefly: Inositol phosphate assay, GPR35b with Gq-Gi1/2 chimera. The experiment is classed as cell-based. The note with it: 30 minutes.
The next experiment deals with 3xHA-GPR35 (Homo sapiens, UniProt Q9HC97). Briefly: GPR35 endocytosis assay, L1.2 clone 23. It is filed as cell-based. The note with it: 37°C, 15 minutes. In a few lines: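 L1.2 clone stably expressing N-terminal 3xHA-GPR35 (G418 1 mg/ml selection, limiting-dilution cloning), 2 x 10^6 cells/ml in RPMI/0.1% BSA. Mixed with equal volume of buffer holding agonist (20, 10 or 2 µM reference agonist; 2 µM chemokine) or DMSO vehicle. Incubated 15 min at 4°C (basal) and 37°C (endocytosis). Surface receptor by flow cytometry: anti-HA (10 µg/ml), FITC secondary, TO-PRO3.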
Chain of 3xHA-GPR35 (Q9HC97 whole entry): as above

The next experiment has as its system THP-1 cells. Briefly: Real-time chemotaxis. It is filed as cell-based, human. Conditions: resting THP-1. Put shortly: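 Resting THP-1 cells kept at 0.5 x 10^6/ml in supplemented RPMI 1640 with 10% FBS at 37°C, 5% CO2. TAXIScan: 1 h migration at 37°C along gradients from 1 µl of 1 µM or 10 µM chemokine (1 µM CCL2 reference); no-stimulus basal. Frames every minute; manual tracking. FMI = y-axis distance/accumulated distance. Pooled from 3 experiments, 3 movies per condition.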

The target in experiment [3] is T2, recombinant human chymase (Homo sapiens, UniProt P23946).
T2 sequence (P23946 22-247): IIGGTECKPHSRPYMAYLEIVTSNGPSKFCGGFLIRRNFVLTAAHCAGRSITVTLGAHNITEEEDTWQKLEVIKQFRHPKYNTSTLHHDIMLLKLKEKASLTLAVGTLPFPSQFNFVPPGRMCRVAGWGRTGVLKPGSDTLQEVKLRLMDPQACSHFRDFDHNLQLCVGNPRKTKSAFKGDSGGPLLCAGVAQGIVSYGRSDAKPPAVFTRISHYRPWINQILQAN
Briefly: Chemokine digestion with chymase, SDS-PAGE. The experiment is classed as biochemical. The note with it: 18hr incubation, 37°C. Put shortly: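 20 µg chemokine in 100 mM Tris-HCl pH 7.8, 10 mM CaCl2, split; one half given 0.1-0.4 µg chymase; both 18 h at 37°C. Samples in Tris-glycine SDS buffer heated 95°C 10 min, run on 4-12% Bis-Tris gels at 150 V for 50 min. Fixed in 25% isopropanol/10% acetic acid, stained with 0.25% Coomassie G-250 2 h, destained overnight; n=3.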

In another experiment the target is T3, CCR1 (Homo sapiens, UniProt P32246).
T3 sequence (P32246 1-355): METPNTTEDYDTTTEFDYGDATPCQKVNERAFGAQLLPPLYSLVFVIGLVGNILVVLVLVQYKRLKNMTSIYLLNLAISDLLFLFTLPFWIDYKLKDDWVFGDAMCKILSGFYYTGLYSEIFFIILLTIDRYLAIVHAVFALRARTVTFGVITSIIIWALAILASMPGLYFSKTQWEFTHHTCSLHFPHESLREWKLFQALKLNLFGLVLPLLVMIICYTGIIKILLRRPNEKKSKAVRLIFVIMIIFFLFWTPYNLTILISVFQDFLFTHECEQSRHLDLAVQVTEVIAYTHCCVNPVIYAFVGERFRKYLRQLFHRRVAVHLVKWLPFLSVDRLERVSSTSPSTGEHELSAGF
Briefly: Boyden chamber chemotaxis, CCR1 transfectants. It is filed as cell-based. The note with it: cleaved versus uncleaved chemokine. In a few lines: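 Chemokine digested for 18 h at 37°C with 0.1-0.4 µg recombinant human chymase in 100 mM Tris-HCl (pH 7.8), 10 mM CaCl2; undigested half incubated alongside. Cleaved and uncleaved forms tested on CCR1 transfectants in 96-well Boyden chambers: 5 h migration, 37°C, 5% CO2. Migrated cells quantified by ATP luminescence (Cell Titer-Glo); chemotactic index = response/buffer-alone basal; n=3.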

The record followed here is PMC6036231 (Journal of immunology (Baltimore, Md. : 1950), 2018).

Chain of GPR35b (Q9HC97 1-340 isoform Q9HC97-2): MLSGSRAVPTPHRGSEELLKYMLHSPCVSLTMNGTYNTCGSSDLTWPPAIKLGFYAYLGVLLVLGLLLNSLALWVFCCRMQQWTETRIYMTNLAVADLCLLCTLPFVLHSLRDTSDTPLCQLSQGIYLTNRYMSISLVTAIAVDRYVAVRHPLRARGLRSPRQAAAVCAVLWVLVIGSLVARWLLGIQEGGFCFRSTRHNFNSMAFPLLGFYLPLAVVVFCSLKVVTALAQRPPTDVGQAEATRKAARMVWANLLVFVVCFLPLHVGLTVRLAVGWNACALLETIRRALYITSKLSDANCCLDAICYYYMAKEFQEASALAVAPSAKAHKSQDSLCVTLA
Chain of rat GPR35 (Q33BM1 1-306): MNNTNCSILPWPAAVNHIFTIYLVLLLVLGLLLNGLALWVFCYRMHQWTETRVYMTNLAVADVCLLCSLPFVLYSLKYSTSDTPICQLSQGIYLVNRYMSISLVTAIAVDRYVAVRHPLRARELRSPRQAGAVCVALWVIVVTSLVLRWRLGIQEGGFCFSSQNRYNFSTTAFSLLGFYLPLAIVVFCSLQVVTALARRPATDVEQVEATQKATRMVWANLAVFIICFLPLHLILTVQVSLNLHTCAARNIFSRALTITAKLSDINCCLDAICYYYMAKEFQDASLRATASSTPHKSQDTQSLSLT

For `CC(/C=C1\SC(=S)N(CCCC(=O)Nc2ccc(C(=O)O)c(O)c2)C1=O)=C\c1ccccc1` [ML145], in the experiment on PGE2-treated THP-1 cells (1 μM ML145, 15 minutes pre-incubation), the “effect of pre-exposure on response of cells to 1μM CXCL17” value is given as “no inhibitory effect”. Further, the “effect of pre-treatment on monocyte migration to CXCL17” value with primary human monocytes is given as “unaffected”.
`CCCOc1ccccc1-c1nc2nn[nH]c2c(=O)[nH]1` [zaprinast]: the EC50 is 1050 nM on mouse GPR35 and 91.2 nM on rat GPR35.
Regarding `N#Cc1cc(NC(=O)C(=O)O)c(Cl)c(NC(=O)C(=O)O)c1` [lodoxamide], the “pEC50, inositol phosphate production” value at human GPR35a [1] is on record as 9.13 +/- 0.24; on human GPR35a [2], 8.64 +/- 0.08; at GPR35b, 9.05 +/- 0.07. In addition, the “endocytosis of GPR35” value at 3xHA-GPR35 (1 μM and 10μM) is “Significant endocytosis”. Also, the “endocytosis of GPR35, direct comparison” value at 3xHA-GPR35 (1 μM) is listed as “significant endocytosis”.
In the case of “CCL2: chemokine purchased from Peprotech EC”, the “forward migration index (FMI‖) versus basal” value in the experiment with THP-1 cells (1μM) is “significant response”. In the experiment with THP-1 cells (gradient from 1μl of 1μM, 1 hour), the “cell migration versus basal” value is on record as “many more cells were observed to migrate”. Also, in the experiment with PGE2-treated THP-1 cells (1μM, PGE2-treated THP-1), the “forward migration index (FMI‖) versus basal” value is reported as “significantly greater than the basal response” and the “increase in the number of migrating cells versus basal” value is reported as 6 fold.

B1: CCL15: CC-chemokine with extended N-terminus, purchased from Peprotech EC (protein, UniProt Q16663 22-113, looked up)
C-C motif chemokine 15: QFTNDAETELMMSKLPLENPVVLNSFHFAADCCTSYISQSIPCSLMKSYFETSSECSKPGVIFLTKKGRQVCAKPSGPGVQDCMKKLKPYSI
As for B1, in [3], the cleavage by chymase entry was “cleaved”. Besides, in the experiment with CCR1, the “effect of chymase cleavage on chemotactic potency” value is listed as “increased potency”.

B2: CCL23: CC-chemokine with extended N-terminus, purchased from Peprotech EC (protein, UniProt P55773 22-120, looked up)
C-C motif chemokine 23: RVTKDAETEFMMSKLPLENPVLLDRFHATSADCCISYTPRSIPCSLLESYFETNSECSKPGVIFLTKKGRRFCANPSDKQVQVCMRMLKLDTRIKTRKN
In the case of B2, the cleavage by chymase result in [3] was “cleaved”. In addition, in the experiment with CCR1, the “effect of chymase cleavage on chemotactic potency” value is on record as “increased potency”.
